Experimental data: ChEMBL document CHEMBL1145917, “Neurosteroid analogues. 9. Conformationally constrained pregnanes: structure-activity studies of 13,24-cyclo-18,21-dinorcholane analogues of the GABA modulatory and anesthetic steroids (3alpha,5alpha)- and (3alpha,5beta)-3-hydroxypregnan-20-one” (J Med Chem, 2003)

What was measured:
[1] = target: T1, GABA-A receptor; alpha-1/beta-2/gamma-2 (Rattus norvegicus) (UniProt P18508+P62813+P63138); experiment: In vitro direct current effect against rat GABA receptor alpha-1-beta-2-gamma-2 subunits expressed in Xenopus laevis oocytes at 10 uM (ratio +/- compound, without GABA); assay type: cell-based; conditions: Oocyte
In short: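 Same oocyte α1β2γ2L voltage-clamp setup at -70 mV, with peak current over 20 s applications. Compound was applied at 10 μM without GABA. Directly gated current is expressed as a ratio to the current evoked by 2 μM GABA, from at least four oocytes.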

[2] = Hill coefficient for loss of swimming response.; assay type: functional
In short: (§1)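 Groups of 10 early pre-limb-bud X. laevis tadpoles were placed in 100 mL oxygenated Ringer's containing compound at various concentrations. Compound came from a 10 mM DMSO stock, about 0.1% DMSO final. Loss of righting and loss of swimming responses were scored. EC50 and Hill coefficient n were taken from a Hill equation fit.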

[3] = target: T1, GABA-A receptor; alpha-1/beta-2/gamma-2 (Rattus norvegicus); experiment: In vitro current effect against rat GABA receptor alpha-1-beta-2-gamma-2 subunits expressed in Xenopus laevis oocytes at 10 uM (ratio +/- compound); assay type: cell-based; conditions: Oocyte
In short: (§2)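 Two-electrode voltage clamp at -70 mV, 2–5 days after injecting rat α1, β2 and γ2L cRNA (20–40 ng total, equal parts) into defolliculated stage V–VI oocytes held at 18 °C in ND96. Compound was co-applied with 2 μM GABA for 20 s and peak current measured. Value is the ratio of current with/without compound, from at least four oocytes.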

[4] = Hill coefficient for displacement of [35S]TBPS.; assay type: functional
In short: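 Rat brain membrane P2 fraction washed three times in 200 mM NaCl / 50 mM potassium phosphate, pH 7.4. Assay used 0.5 mg/mL protein, 5 μM GABA, 2 nM [35S]TBPS and steroid at 1 nM–10 μM final (0.5% DMSO), 2 h at room temperature, then filtration and scintillation counting. Nonspecific binding was taken with 200 μM picrotoxinin. Triplicate points, 2–3 curves per steroid; Hill equation fit gives n.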

[5] = target: T1, GABA-A receptor; alpha-1/beta-2/gamma-2 (Rattus norvegicus); experiment: In vitro current effect against rat GABA receptor alpha-1-beta-2-gamma-2 subunits expressed in Xenopus laevis oocytes at 1 uM (ratio +/- compound); assay type: cell-based; conditions: Oocyte; in short: as §2
[6] = Hill coefficient for loss of righting response.; assay type: functional; in short: as §1
[7] = target: GABA-A receptor; anion channel; experiment: Non-competitive displacement of [35S]TBPS from picrotoxin binding site found in heterogeneous Gamma-aminobutyric acid A receptor in rat brain membranes.; assay type: cell membranes
In short: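 Rat brain membranes (washed P2, 0.5 mg/mL final protein) incubated 2 h at room temperature with 5 μM GABA, 2 nM [35S]TBPS and steroid from DMSO (final 1 nM–10 μM) in 200 mM NaCl/50 mM potassium phosphate, pH 7.4. Nonspecific binding defined with 200 μM picrotoxinin. Filtration, scintillation counting, Hill fit for IC50. Triplicate points, two or three curves per steroid.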

[8] = Loss of swimming behavior in Xenopus laevis tadpole.; assay type: functional, frog; conditions: Amphibia, read-out: ED50 (the source's name); in short: as §1
[9] = Loss of righting reflex in Xenopus laevis tadpole.; assay type: functional, frog; conditions: Amphibia, read-out: ED50 (the source's name); in short: as §1
[10] = target: T1, GABA-A receptor; alpha-1/beta-2/gamma-2 (Rattus norvegicus); experiment: In vitro current effect against rat GABA receptor alpha-1-beta-2-gamma-2 subunits expressed in Xenopus laevis oocytes at 0.1 uM (ratio +/- compound); assay type: cell-based; conditions: Oocyte; in short: as §2

| Structure (SMILES) | Ratio [1] | nHill [2] | Ratio [3] | nHill [4] | Ratio [5] | nHill [6] | IC50 [7] [nM] | EC50 [8] [nM] | EC50 [9] [nM] | Ratio [10] |
| --- | --- | --- | --- | --- | --- | --- | --- | --- | --- | --- |
| C[C@]12CC[C@@H](O)C[C@H]1CC[C@H]1C3CCC4C(=O)C=CC[C@@]43CC[C@@H]12 (single isomer, unassigned) | 0.11 | -19.8 | 2.34 | 1.15 | 1.17 | -1.59 | 1570 | 8950 | 2560 | 1.07 |
| CC(=O)[C@H]1CC[C@H]2[C@@H]3CC[C@H]4C[C@H](O)CC[C@]4(C)[C@H]3CC[C@]12C [BREXANOLONE] | 0.37 | -7.5 | 9.65 | 0.89 | 3.89 | -1.83 |  | 5500 | 420 | 1.26 |
| C[C@]12CC[C@@H](O)C[C@@H]1CC[C@H]1[C@@H]3CCC4C(=O)CCC[C@@]43CC[C@@H]12 (stereo partly drawn) | 0 | -33.5 | 2.28 | 0.84 | 1.44 | -2.51 | 514 | 5450 | 1360 | 1.01 |
| C[C@]12CC[C@@H](O)C[C@H]1CC[C@H]1[C@@H]3CCC4C(=O)CCC[C@@]43CC[C@@H]12 (stereo partly drawn) | -0.25 | -33.5 | 1.51 | 1.36 | 1.12 | -1.23 | 1780 | 5480 | 940 | 0.93 |
| C[C@]12CC[C@@H](O)C[C@@H]1CC[C@H]1[C@@H]3CCC4CC(=O)CC[C@@]43CC[C@@H]12 (stereo partly drawn) | 0.06 |  | 2.93 | 0.95 | 1.61 | -2.02 | 1440 |  | 2370 | 1.3 |
| C[C@]12CC[C@@H](O)C[C@@H]1CC[C@@H]1[C@@H]2CC[C@]23C=CC(=O)C[C@H]2CC[C@@H]13 | -0.04 | -33.5 | 5.07 | 1 | 1.54 | -1.57 | 1260 | 5480 | 730 | 1.12 |
| C[C@]12CC[C@@H](O)C[C@@H]1CC[C@H]1[C@@H]3CCC4C=CC(=O)C[C@@]43CC[C@@H]12 (stereo partly drawn) | 0.35 | -17 | 16.6 | 0.89 | 5.53 | -1.16 | 243 | 10000 | 1280 | 1.59 |
| C[C@]12CC[C@@H](O)C[C@H]1CC[C@H]1[C@@H]3CCC4CC(=O)CC[C@@]43CC[C@@H]12 (stereo partly drawn) | -0.1 | -18.7 | 2.65 | 0.73 | 1.11 | -1.86 | 3230 | 9430 | 2470 | 0.97 |
| C[C@]12CC[C@@H](O)C[C@H]1CC[C@@H]1[C@@H]2CC[C@]23C=CC(=O)C[C@H]2CC[C@@H]13 | 0.26 | -33.5 | 4.44 | 0.95 | 1.8 | -1.5 | 4750 | 5480 | 560 | 1.87 |
| C[C@]12CC[C@@H](O)C[C@@H]1CC[C@@H]1[C@@H]2CC[C@]23C(=O)C=CC[C@H]2CC[C@@H]13 | 0.07 | -24.2 | 9.45 | 1.03 | 8.33 |  | 197 | 2660 | 1200 | 1.98 |
| C[C@]12CC[C@@H](O)C[C@H]1CC[C@H]1[C@@H]3CCC4CCC(=O)C[C@@]43CC[C@@H]12 (stereo partly drawn) | 0.01 | -17.5 | 3.17 | 0.89 | 1.03 | -3.02 | 899 | 3550 | 1440 | 0.97 |
| C[C@]12CC[C@@H](O)C[C@@H]1CC[C@H]1C3CCC4C(=O)C=CC[C@@]43CC[C@@H]12 (single isomer, unassigned) | 0.72 |  | 9.07 | 1.17 | 5.87 | -2.79 | 373 |  | 3380 | 1.49 |
| C[C@]12CC[C@@H](O)C[C@H]1CC[C@H]1[C@@H]3CCC4C=CC(=O)C[C@@]43CC[C@@H]12 (stereo partly drawn) | -0.02 | -22.1 | 4.5 | 0.64 | 1.83 | -16.6 | 268 | 2720 | 1050 | 1.07 |
| C[C@]12CC[C@@H](O)C[C@H]1CC[C@@H]1[C@@H]2CC[C@]23C(=O)C=CC[C@H]2CC[C@@H]13 | 0.2 | -18.6 | 21.4 | 0.9 | 3.15 | -4.97 | 105 | 1000 | 400 | 1.36 |
| C[C@]12CC[C@@H](O)C[C@@H]1CC[C@H]1[C@@H]3CCC4CCC(=O)C[C@@]43CC[C@@H]12 (stereo partly drawn) | 0.32 | -16.7 | 6.49 | 1.14 | 1.64 | -1.75 | 334 | 3580 | 1120 | 1.39 |
| C[C@]12CC[C@@H](O)C[C@H]1CC[C@@H]1[C@@H]2CC[C@]23C(=O)CCCC2CC[C@@H]13 (stereo partly drawn) | 0.04 | -18.2 | 10.4 | 0.95 | 3.45 | -4.97 | 329 | 890 | 40 | 1.26 |
| C[C@]12CC[C@@H](O)C[C@@H]1CC[C@@H]1[C@@H]2CC[C@]23C(=O)CCCC2CC[C@@H]13 (stereo partly drawn) | 0.39 | -36.5 | 10.7 | 1.01 | 3.05 | -1.75 | 301 | 1730 | 320 | 1.22 |
| CC(=O)[C@H]1CC[C@H]2[C@@H]3CC[C@@H]4C[C@H](O)CC[C@]4(C)[C@H]3CC[C@]12C [ELTANOLONE] | 0.06 | -6.93 | 9.77 | 0.57 | 2.82 | -1.54 |  | 300 | 63 | 1.2 |
